Bioassay records from PubChem.
Sampled rows, rich in hits. Any-hit rate of the full collection: about 5.2%.
PfM18AAP inh = PfM18AAP enzyme inhibition; recombinant PfM18AAP, H-Glu-NHMec fluorogenic cleavage; inhibition, % at 7.35 µM; 290,000 tested, 1.2% active;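 active = inhibition above the campaign mean inhibition over all tested compounds plus 3 SD, cut at about 28% in these data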
EBNA-1 inh = blocks EBNA-1 binding to DNA; EBNA-1 DNA binding, fluorescence polarization; inhibition, % at 14.8 µM; 300,000 tested, 0.34% active; AID 1950; in the data active = inhibition above about 28%
ZTA counter = ZTA (EBV) inhibition in EBNA-1 counter-screen; inhibition, % at 11 µM; AID 2234; ZTA-DNA binding, fluorescence polarization; 320,000 tested, 0.15% active; in the data active = inhibition above about 33%
Target sequence (P03206 whole entry, looked up): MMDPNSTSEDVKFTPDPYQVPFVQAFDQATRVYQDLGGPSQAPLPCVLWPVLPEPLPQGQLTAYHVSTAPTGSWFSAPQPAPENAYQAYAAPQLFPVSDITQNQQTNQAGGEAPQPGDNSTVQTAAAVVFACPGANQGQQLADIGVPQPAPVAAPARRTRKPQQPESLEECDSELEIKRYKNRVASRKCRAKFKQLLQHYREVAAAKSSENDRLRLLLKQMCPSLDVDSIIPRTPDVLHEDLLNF
HCV core dimer = blocks dimerization of HCV core protein. TR-FRET GST/Flag-core106 dimerization, 1536-well. inhibition, % at 5 µM. 300,000 tested, 0.33% active. AID 1899;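 active = inhibition above the mean of all tested compounds plus 3 SD, set per screening campaign, cut at about 45% in these data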
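Assay system: GST-tagged and Flag-tagged HCV core protein residues 1-106 / Times: compound-protein-antibody incubation 4 h at 22.5 °C / Signal: time-resolved FRET, ex 340 nm, em 617 and 671 nm / Evaluation: % inhibition based on acceptor/donor emission ratio / Benchmarks: wells lacking GST-core106 and wells with excess unlabelled core106 / Repeats: singlicate, one well per compound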
NS3 helicase inh = HCV NS3 helicase inhibition. 290,000 tested, 0.56% active. AID 1800. NS3 helicase DNA unwinding, Cy5 molecular beacon fluorescence. inhibition, % at 10.9 µM;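 active = inhibition above the mean of all tested compounds plus 3 SD, set per campaign, cut at about 35% in these data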
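System: Hepatitis C virus NS3 helicase domain fragment enzyme | Reagent: Annealed dual-labelled DNA beacon duplex, ATP-started | Compound dosing: 10.9 µM single point, 0.8% DMSO | Incubation: 1 h reaction at 25 °C, ATP-initiated | Technique: Cy5 fluorescence | Evaluation: Percent inhibition from t60/t0 fluorescence ratio | Benchmarks: Low DMSO, high thioflavine S at 110 µM | Replication: Singlicate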
ALR inh = blocks human ALR sulfhydryl oxidase activity; purified ALR, DTT oxidation, H2O2 HRP-luminol luminescence; 290,000 tested, 3.8% active; inhibition, % (no concentration beside the values); P55789;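 active = mean replicate inhibition above about 79%, with every replicate also reaching it, limit read from the data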
Target sequence (P55789 whole entry, looked up): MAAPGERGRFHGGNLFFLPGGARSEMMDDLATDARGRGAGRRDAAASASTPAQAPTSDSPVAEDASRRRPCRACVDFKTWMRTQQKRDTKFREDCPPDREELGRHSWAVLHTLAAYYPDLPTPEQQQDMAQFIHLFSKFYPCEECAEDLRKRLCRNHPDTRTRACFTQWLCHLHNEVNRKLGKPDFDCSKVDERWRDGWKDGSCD
A number is an active result.

For O=C(CSc1nnc(CNC(=O)c2c(F)cccc2Cl)o1)Nc1ccccc1 the results were PfM18AAP inh inactive, EBNA-1 inh inactive, ZTA counter inactive, HCV core dimer inactive, NS3 helicase inh inactive and ALR inh inactive.
`COC(=O)CSC1=C(C#N)C(c2ccc3c(c2)OCO3)C2=C(CCCC2=O)N1` (stereo not drawn) gave PfM18AAP inh inactive, EBNA-1 inh inactive, ZTA counter inactive, HCV core dimer inactive, NS3 helicase inh inactive and ALR inh 99.
`CCC(=O)NC(c1ccco1)c1cc(Cl)c2ccccc2c1O` (stereo not drawn) gave ZTA counter inactive and ALR inh inactive.
Screening COc1ccc(NC2CCCN(C(=O)CCOc3ccccc3)C2)cc1 (stereo not drawn) returned PfM18AAP inh inactive, EBNA-1 inh inactive, ZTA counter inactive, HCV core dimer inactive, NS3 helicase inh inactive and ALR inh 99.
`O=C(NCc1ccc(F)cc1)c1cccc(S(=O)(=O)N2CCOCC2)c1` gave ZTA counter inactive and ALR inh inactive.
COc1ccc(N(C)C(=O)c2ccc(NC(=O)CCS(=O)(=O)c3cccs3)cc2)cc1 was read as PfM18AAP inh inactive, EBNA-1 inh inactive, ZTA counter inactive, HCV core dimer inactive, NS3 helicase inh inactive and ALR inh inactive.
Screening COc1ccc(NC2CCCN(C(=O)c3cc(CC(C)C)nc(N)n3)C2)cc1 (stereo not drawn) returned PfM18AAP inh inactive, EBNA-1 inh inactive, ZTA counter inactive, HCV core dimer inactive, NS3 helicase inh inactive and ALR inh 93.
Screening CCOC(=O)Cc1csc(NC(=O)COc2c(C)cccc2C)n1 returned PfM18AAP inh inactive, EBNA-1 inh inactive, ZTA counter inactive, HCV core dimer inactive, NS3 helicase inh inactive and ALR inh inactive.
`O=C(CN1CCN(c2ccc(F)cc2)CC1)N1CCOCC1` gave PfM18AAP inh inactive, EBNA-1 inh inactive, ZTA counter inactive, HCV core dimer inactive, NS3 helicase inh inactive and ALR inh 88.
For CCC/C=N/Nc1nc2ccccc2s1 the results were PfM18AAP inh 35, EBNA-1 inh inactive, ZTA counter inactive, HCV core dimer inactive, NS3 helicase inh inactive and ALR inh inactive.
Screening O=C1OCC(CO)(CO)N=C1NNc1cc(Cl)ccc1Cl returned PfM18AAP inh inactive, EBNA-1 inh inactive, ZTA counter inactive, HCV core dimer inactive, NS3 helicase inh inactive and ALR inh 98.6.
`Cc1ccccc1-c1nc(CS(=O)CC(=O)NCc2ccc3c(c2)OCO3)c(C)o1` (stereo not drawn) gave PfM18AAP inh inactive, EBNA-1 inh inactive, ZTA counter inactive, HCV core dimer inactive, NS3 helicase inh inactive and ALR inh 98.
For Cc1ccc(N/C=C/C(=O)c2ccc(C)cc2)cc1 the results were PfM18AAP inh inactive, EBNA-1 inh inactive, ZTA counter inactive, HCV core dimer inactive, NS3 helicase inh inactive and ALR inh inactive.
For COc1ccc(NC(=O)CN(C)C(=O)CSc2nc3ccccc3s2)cc1 the results were EBNA-1 inh inactive, ZTA counter inactive, HCV core dimer inactive and ALR inh 98.
For CC(=O)N1CCN(c2ccc(NCc3ccc(Br)o3)cc2)CC1 the results were ZTA counter inactive and ALR inh 99.4.
For Cc1cc(C(=O)CSc2nc3ccccc3n2CCC#N)c(C)n1Cc1cccs1 the results were PfM18AAP inh inactive, EBNA-1 inh 34, ZTA counter inactive, HCV core dimer inactive, NS3 helicase inh inactive and ALR inh inactive.
Screening CCCCc1ccc(Nc2nc(CCC)cc(=O)[nH]2)cc1 returned PfM18AAP inh inactive, EBNA-1 inh inactive, ZTA counter inactive, HCV core dimer inactive, NS3 helicase inh inactive and ALR inh inactive.
C/C(=N\NC(=O)CSc1nc(C)cc(C)n1)c1ccc2c(c1)OCCO2 was read as PfM18AAP inh inactive, EBNA-1 inh inactive, ZTA counter inactive, HCV core dimer inactive, NS3 helicase inh inactive and ALR inh inactive.
Screening C=CCOc1ccc(/C=C2/C(=N)N3N=C(CC(=O)N4CCCC4)SC3=NC2=O)cc1OC returned PfM18AAP inh inactive, EBNA-1 inh inactive, ZTA counter inactive, HCV core dimer inactive, NS3 helicase inh inactive and ALR inh 99.
For O=C(Cc1ccc(Cl)cc1)SCc1ccccc1 the results were ZTA counter inactive and ALR inh inactive.
Screening COc1cc(C)c(NC(=S)Nc2cccc(Cl)c2C)cc1OC returned PfM18AAP inh inactive, EBNA-1 inh inactive, ZTA counter inactive, HCV core dimer inactive, NS3 helicase inh inactive and ALR inh 91.
Cn1c(=S)[nH]c2ccccc21 was read as PfM18AAP inh inactive, EBNA-1 inh inactive, ZTA counter inactive, HCV core dimer inactive, NS3 helicase inh inactive and ALR inh 84.
O=c1cc(CSc2nc3ccccc3[nH]2)c2ccccc2[nH]1 was read as PfM18AAP inh inactive, EBNA-1 inh inactive, ZTA counter inactive, HCV core dimer inactive, NS3 helicase inh inactive and ALR inh 91.
COc1cccc(-c2nc(CSCC(=O)NCC3CCCO3)c(C)o2)c1 (stereo not drawn) was read as PfM18AAP inh inactive, EBNA-1 inh inactive, ZTA counter inactive, HCV core dimer inactive, NS3 helicase inh inactive and ALR inh 99.
Cc1cccc(-c2oc3ccc(-c4ccc5c(c4)OCO5)cc3c2C(=O)OCc2ccc(O)cc2)c1 was read as PfM18AAP inh inactive, EBNA-1 inh inactive, ZTA counter inactive, HCV core dimer inactive and NS3 helicase inh inactive.
`COc1ccc(/C=N/N2CCOCC2)cc1COc1ccc(Cl)cc1` gave PfM18AAP inh inactive, EBNA-1 inh inactive, ZTA counter inactive, HCV core dimer inactive, NS3 helicase inh inactive and ALR inh inactive.
For CCOC(=O)CSc1nc2sc3c(c2c(=O)n1C1CCCCC1)CCN(C)C3 the results were PfM18AAP inh inactive, EBNA-1 inh inactive, ZTA counter inactive, HCV core dimer inactive, NS3 helicase inh inactive and ALR inh 100.1.
`COc1ccc(OC)c(C2Nc3c(Cl)ccc(C(=O)O)c3C3C=CCC32)c1` (stereo not drawn) gave PfM18AAP inh inactive, EBNA-1 inh inactive, ZTA counter inactive, HCV core dimer inactive, NS3 helicase inh inactive and ALR inh inactive.
For O=C(CSc1nc2nn(-c3ccccc3)c(=O)c-2c2n1CCCCC2)c1ccc(O)c(O)c1 the results were ZTA counter inactive and ALR inh 91.6.
CC(C)C(=O)NC(C)C(c1cccs1)N1CCN(c2ccccc2)CC1 (stereo not drawn) was read as PfM18AAP inh inactive, EBNA-1 inh inactive, ZTA counter inactive, HCV core dimer inactive, NS3 helicase inh inactive and ALR inh inactive.
